This is an account of results in ChEMBL document CHEMBL4270649 (Eur J Med Chem, 2018).

Data set [1] addresses T1, Dual specificity tyrosine-phosphorylation-regulated kinase 1B (Homo sapiens, UniProt Q9Y463). In words: Inhibition of full length recombinant human GST-tagged DYRK1B expressed in baculovirus expression system using KKISGRLSPIMTEQ-NH2 as substrate after 15 mins in presence of 15 uM [gamma32P]ATP by phosphor imaging analysis.
Data set [2] deals with T1, Dual specificity tyrosine-phosphorylation-regulated kinase 1B. As to conditions: 0.25 h, read-out: INH.
Data set [3] has as its target T2, Dual specificity tyrosine-phosphorylation-regulated kinase 1A (Homo sapiens, UniProt Q13627). In words: Inhibition of recombinant human N-terminal His6-tagged DYRK1A expressed in Escherichia coli BL21(DE3) using KKISGRLSPIMTEQ-NH2 as substrate after 15 mins in presence of 15 uM [gamma32P]ATP by phosphor imaging analysis.
In data set [4] the target is T2, Dual specificity tyrosine-phosphorylation-regulated kinase 1A. In words: Inhibition of recombinant human N-terminal His6-tagged DYRK1A expressed in Escherichia coli BL21(DE3) at 1.25 uM using KKISGRLSPIMTEQ-NH2 as substrate after 15 mins in presence of 15 uM [gamma32P]ATP by phosphor imaging analysis relative to control.
In data set [5] the target is Cyclin-dependent kinase 5/CDK5 activator 1 (Homo sapiens) (UniProt Q00535+Q15078). In words: Inhibition of full length human GST/His-tagged CDK5/p25 expressed in baculovirus expression system at 1.25 uM in presence of 100 uM ATP by Z'-Lyte assay relative to control.
The target of data set [6] is Dual specificity protein kinase CLK1 (Homo sapiens, UniProt P49759). In words: Inhibition of recombinant human GST-tagged CLK1 (129 to 484 residues) expressed in Escherichia coli using GRSRSRSRSRSRSRSR as substrate after 15 mins in presence of 15 uM [gamma32P]ATP by phosphor imaging analysis.
For data set [7], the target named is Dual specificity protein kinase CLK2 (Homo sapiens) (UniProt P49760). The data set can be described thus: Inhibition of human GST-tagged CLK2 expressed in baculovirus expression system at 1.25 uM in presence of 100 uM ATP relative to control.
The target in data set [8] is Casein kinase I isoform delta (Homo sapiens) (UniProt P48730). The data set can be described thus: Inhibition of CK1delta (unknown origin) at 1.25 uM in presence of 100 uM ATP relative to control.
The target of data set [9] is T3, Serine/threonine-protein kinase haspin (Homo sapiens, UniProt Q8TF76).
T3 sequence (Q8TF76 whole entry): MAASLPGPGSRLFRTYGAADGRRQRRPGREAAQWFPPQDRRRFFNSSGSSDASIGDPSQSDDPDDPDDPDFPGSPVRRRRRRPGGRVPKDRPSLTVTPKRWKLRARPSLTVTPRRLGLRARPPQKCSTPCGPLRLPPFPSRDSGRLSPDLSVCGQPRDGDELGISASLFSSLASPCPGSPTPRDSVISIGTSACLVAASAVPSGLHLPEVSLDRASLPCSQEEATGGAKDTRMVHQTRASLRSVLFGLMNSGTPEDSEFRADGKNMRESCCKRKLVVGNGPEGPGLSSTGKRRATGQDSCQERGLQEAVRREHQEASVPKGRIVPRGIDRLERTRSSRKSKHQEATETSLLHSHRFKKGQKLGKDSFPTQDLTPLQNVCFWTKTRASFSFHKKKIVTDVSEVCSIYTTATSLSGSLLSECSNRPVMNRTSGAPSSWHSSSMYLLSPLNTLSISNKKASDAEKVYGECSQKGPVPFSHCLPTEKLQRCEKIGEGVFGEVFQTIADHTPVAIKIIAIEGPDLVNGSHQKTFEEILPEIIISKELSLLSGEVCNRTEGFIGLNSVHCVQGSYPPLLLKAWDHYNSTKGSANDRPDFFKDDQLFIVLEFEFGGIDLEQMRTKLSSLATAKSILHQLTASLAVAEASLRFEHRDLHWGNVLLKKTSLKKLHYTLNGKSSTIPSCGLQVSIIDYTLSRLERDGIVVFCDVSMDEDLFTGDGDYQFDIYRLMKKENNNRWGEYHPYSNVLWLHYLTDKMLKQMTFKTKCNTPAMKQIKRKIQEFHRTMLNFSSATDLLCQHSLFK
The data set can be described thus: Inhibition of human GST-tagged haspin expressed in baculovirus expression system at 1.25 uM in presence of 100 uM ATP relative to control.

For data set [10], the target named is T3, Serine/threonine-protein kinase haspin. The data set can be described thus: Inhibition of human GST-tagged haspin expressed in baculovirus expression system in presence of 100 uM ATP.
The target in data set [11] is Homeodomain-interacting protein kinase 1 (Homo sapiens) (UniProt Q86Z02). The data set can be described thus: Inhibition of human GST-tagged HIPK1 expressed in baculovirus expression system at 1.25 uM in presence of 100 uM ATP relative to control.
In data set [12] the target is Myosin light chain kinase 2, skeletal/cardiac muscle (Homo sapiens) (UniProt Q9H1R3). In words: Inhibition of human full length GST-tagged MLCK2 expressed in baculovirus expression system at 1.25 uM in presence of 100 uM ATP relative to control.
Data set [13] has as its target BDNF/NT-3 growth factors receptor (Homo sapiens) (UniProt Q16620). The data set can be described thus: Inhibition of human His-tagged TRK-B expressed in baculovirus expression system at 1.25 uM in presence of 100 uM ATP relative to control.
Data set [14] concerns the target Serine/threonine-protein kinase pim-1 (Homo sapiens) (UniProt P11309). In words: Inhibition of full length human His-tagged PIM1 expressed in baculovirus expression system at 1.25 uM in presence of 100 uM ATP relative to control.
For data set [15], the target named is SRSF protein kinase 1 (Homo sapiens) (UniProt Q96SB4). In words: Inhibition of full length human His-tagged SRPK1 expressed in baculovirus expression system at 1.25 uM in presence of 100 uM ATP relative to control.
The target of data set [16] is T4, Serine/threonine-protein kinase 17A (Homo sapiens) (UniProt Q9UEE5).
T4 sequence (whole entry): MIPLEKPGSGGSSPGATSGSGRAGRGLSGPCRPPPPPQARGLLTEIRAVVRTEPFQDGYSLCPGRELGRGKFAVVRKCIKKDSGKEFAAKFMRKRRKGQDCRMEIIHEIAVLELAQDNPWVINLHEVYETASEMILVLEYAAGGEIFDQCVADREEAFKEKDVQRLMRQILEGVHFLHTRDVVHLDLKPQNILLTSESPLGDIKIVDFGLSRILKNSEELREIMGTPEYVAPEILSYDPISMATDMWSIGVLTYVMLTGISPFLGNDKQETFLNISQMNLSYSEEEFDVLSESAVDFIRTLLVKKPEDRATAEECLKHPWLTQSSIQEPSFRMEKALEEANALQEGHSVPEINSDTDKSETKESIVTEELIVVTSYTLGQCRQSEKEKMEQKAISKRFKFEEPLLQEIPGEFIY
The data set can be described thus: Inhibition of full length human GST-tagged STK17A expressed in baculovirus expression system at 1.25 uM in presence of 100 uM ATP relative to control.

Data set [17] deals with T2, Dual specificity tyrosine-phosphorylation-regulated kinase 1A. The data set can be described thus: Inhibition of DYRK1A in human HeLa cells harboring GFP-SF3b1-NT assessed as reduction in SF3b1 phosphorylation at T343 residue after 18 hrs by Western blot analysis. It is filed as cell-based.
The nature of data set [18]: Cytotoxicity against human HeLa cells assessed as cell viability at 1 uM after 3 days by XTT assay relative to control. It is filed as cell-based. As to conditions: read-out: Activity. A general note: Tetrazolium dyes change colour on reduction, which living cells bring about.
Data set [19] in a line: Cytotoxicity against human HeLa cells assessed as cell viability at 3 uM after 3 days by XTT assay relative to control. It is filed as cell-based. As to conditions: read-out: Activity.
A short description of data set [20]: Cytotoxicity against human HeLa cells assessed as cell viability at 10 uM after 3 days by XTT assay relative to control. It is filed as cell-based. As to conditions: read-out: Activity.
The nature of data set [21]: Half life in human liver S9 fraction at 0.3 uM in presence of NADP+/UDPGA by LC-MS/MS analysis. It is filed as ADME, subcellular. A digest of the protocol:
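Compound was incubated with human S9 fraction and samples were taken at defined time points. Remaining parent was quantified by LC-MS/MS: ESI triple quadrupole, RP C18 column, water/acetonitrile with 0.1% TFA, 5–100% B over 7 min at 400 µL/min. Half-life was calculated from the remaining-parent data.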

Each structure is given as a SMILES string. The source made the active and inactive calls.

T1 sequence (Q9Y463 whole entry): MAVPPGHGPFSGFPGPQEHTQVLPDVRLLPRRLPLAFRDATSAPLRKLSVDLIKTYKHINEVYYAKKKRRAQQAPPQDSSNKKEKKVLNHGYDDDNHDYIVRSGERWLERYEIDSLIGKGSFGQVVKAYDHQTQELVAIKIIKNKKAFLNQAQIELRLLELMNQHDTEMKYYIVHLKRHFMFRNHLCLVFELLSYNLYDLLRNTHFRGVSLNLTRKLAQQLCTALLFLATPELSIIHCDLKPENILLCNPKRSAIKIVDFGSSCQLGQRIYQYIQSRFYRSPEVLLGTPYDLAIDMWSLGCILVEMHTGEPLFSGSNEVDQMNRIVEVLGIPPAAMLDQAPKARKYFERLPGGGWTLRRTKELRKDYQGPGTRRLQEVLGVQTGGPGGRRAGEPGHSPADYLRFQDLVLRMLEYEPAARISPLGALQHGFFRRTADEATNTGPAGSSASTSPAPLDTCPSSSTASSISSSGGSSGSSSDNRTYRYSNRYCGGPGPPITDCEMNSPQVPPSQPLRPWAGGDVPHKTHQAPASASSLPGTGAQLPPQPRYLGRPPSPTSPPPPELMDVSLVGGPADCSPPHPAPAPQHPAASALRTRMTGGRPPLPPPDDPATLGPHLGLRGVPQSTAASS
Sequence of Casein kinase I isoform delta (Homo sapiens) (P48730 whole entry, looked up, canonical isoform): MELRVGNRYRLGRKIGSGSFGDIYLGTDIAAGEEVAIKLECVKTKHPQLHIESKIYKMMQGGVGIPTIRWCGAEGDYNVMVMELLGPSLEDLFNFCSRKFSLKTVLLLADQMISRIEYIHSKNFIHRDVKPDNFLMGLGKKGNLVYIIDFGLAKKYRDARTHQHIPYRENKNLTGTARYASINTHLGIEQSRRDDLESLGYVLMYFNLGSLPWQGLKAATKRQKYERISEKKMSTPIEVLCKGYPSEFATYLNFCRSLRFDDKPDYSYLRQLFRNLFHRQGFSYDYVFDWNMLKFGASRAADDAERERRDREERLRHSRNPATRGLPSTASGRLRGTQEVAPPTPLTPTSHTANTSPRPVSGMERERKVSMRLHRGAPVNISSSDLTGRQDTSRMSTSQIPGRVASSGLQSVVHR
Sequence of Serine/threonine-protein kinase pim-1 (Homo sapiens) (P11309 whole entry, looked up): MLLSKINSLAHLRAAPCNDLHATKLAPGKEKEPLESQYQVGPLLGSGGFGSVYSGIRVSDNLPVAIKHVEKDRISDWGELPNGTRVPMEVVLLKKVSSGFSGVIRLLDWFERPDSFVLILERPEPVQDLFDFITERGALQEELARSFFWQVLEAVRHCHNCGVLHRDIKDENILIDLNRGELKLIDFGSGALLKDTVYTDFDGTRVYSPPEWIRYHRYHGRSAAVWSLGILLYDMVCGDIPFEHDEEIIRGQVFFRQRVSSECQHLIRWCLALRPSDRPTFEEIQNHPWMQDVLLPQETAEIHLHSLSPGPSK
Sequence of SRSF protein kinase 1 (Homo sapiens) (Q96SB4 whole entry): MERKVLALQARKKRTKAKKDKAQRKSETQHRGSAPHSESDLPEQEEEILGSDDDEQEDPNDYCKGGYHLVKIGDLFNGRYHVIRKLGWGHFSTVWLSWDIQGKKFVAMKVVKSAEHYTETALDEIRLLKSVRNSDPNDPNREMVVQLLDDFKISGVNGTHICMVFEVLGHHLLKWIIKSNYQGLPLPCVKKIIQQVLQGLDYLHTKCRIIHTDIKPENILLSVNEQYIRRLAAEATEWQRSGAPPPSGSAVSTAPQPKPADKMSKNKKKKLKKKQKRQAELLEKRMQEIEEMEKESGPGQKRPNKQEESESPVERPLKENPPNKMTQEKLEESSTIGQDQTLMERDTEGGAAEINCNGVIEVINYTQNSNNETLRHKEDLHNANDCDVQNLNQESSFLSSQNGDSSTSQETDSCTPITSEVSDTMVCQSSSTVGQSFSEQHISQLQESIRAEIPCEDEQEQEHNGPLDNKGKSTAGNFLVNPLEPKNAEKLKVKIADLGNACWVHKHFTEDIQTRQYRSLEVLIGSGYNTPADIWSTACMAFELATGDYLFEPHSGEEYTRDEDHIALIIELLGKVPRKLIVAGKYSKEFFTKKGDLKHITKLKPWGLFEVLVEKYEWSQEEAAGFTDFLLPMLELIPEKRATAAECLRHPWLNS
Sequence of Myosin light chain kinase 2, skeletal/cardiac muscle (Homo sapiens) (Q9H1R3 whole entry): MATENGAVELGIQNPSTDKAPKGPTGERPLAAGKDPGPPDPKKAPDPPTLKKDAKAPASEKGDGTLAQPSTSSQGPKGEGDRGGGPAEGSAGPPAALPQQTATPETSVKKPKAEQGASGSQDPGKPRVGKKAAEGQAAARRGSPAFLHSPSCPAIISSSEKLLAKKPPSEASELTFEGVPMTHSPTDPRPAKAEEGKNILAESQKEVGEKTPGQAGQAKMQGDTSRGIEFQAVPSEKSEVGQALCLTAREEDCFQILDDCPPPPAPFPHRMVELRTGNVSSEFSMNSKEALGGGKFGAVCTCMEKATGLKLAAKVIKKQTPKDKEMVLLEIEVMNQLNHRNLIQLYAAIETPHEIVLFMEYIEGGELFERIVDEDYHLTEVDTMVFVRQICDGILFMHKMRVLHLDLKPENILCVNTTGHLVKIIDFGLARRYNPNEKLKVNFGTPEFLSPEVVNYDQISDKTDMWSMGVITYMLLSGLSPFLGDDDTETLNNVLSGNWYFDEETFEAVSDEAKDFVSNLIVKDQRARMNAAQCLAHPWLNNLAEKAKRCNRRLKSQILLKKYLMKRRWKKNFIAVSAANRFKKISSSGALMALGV
Sequence of Dual specificity protein kinase CLK2 (Homo sapiens) (P49760 whole entry, looked up, canonical isoform): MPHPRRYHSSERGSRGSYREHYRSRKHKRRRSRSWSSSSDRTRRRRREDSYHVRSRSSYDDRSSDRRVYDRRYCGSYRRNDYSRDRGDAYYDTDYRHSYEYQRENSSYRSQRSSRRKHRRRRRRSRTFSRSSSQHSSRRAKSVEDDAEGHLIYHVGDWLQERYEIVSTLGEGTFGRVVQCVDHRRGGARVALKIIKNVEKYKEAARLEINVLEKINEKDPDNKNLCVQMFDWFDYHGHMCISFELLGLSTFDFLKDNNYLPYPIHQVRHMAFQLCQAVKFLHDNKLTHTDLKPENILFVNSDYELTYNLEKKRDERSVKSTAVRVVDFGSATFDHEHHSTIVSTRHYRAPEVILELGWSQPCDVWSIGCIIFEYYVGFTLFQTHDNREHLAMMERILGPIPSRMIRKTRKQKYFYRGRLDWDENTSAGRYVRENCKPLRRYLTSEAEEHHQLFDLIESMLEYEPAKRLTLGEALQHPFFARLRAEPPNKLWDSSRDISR
Sequence of Cyclin-dependent kinase 5/CDK5 activator 1 (Homo sapiens) (Q00535 whole entry, the tested form may be a part): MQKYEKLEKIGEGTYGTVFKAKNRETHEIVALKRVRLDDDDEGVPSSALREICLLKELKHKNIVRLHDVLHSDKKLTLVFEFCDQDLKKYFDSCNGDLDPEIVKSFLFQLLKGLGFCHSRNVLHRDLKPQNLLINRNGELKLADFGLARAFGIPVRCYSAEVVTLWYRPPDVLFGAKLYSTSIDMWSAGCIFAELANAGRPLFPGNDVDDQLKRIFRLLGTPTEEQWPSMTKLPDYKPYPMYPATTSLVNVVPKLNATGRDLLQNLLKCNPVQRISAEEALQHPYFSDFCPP
Sequence of Cyclin-dependent kinase 5/CDK5 activator 1 (Homo sapiens) (Q15078 99-307 partner limits assumed): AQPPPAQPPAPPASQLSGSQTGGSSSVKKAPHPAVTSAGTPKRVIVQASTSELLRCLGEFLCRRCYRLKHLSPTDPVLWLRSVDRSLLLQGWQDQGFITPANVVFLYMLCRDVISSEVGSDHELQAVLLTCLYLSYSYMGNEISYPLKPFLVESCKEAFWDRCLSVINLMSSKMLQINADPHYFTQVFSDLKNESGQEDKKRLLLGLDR
Sequence of BDNF/NT-3 growth factors receptor (Homo sapiens) (Q16620 32-822 limits assumed): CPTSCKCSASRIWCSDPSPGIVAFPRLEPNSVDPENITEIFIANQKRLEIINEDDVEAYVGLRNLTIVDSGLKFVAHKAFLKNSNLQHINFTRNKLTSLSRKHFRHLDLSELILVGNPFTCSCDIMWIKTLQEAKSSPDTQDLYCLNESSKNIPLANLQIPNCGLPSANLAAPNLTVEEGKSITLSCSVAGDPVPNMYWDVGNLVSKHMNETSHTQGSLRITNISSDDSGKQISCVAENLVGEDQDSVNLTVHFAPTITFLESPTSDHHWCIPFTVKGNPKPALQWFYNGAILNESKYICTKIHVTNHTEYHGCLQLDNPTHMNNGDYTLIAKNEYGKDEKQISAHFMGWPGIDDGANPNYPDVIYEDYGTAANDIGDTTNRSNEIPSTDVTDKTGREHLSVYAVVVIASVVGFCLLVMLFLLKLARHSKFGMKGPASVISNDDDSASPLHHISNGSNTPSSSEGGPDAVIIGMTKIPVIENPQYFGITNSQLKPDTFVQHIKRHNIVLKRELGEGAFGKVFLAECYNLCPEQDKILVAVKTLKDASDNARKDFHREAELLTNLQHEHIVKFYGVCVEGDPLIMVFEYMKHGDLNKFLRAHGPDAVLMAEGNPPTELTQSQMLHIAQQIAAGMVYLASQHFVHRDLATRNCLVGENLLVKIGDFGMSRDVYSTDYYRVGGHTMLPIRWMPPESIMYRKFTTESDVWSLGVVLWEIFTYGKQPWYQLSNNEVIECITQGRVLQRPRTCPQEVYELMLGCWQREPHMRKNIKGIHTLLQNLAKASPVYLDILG
Sequence of Dual specificity protein kinase CLK1 (P49759 whole entry, the tested form may be a part): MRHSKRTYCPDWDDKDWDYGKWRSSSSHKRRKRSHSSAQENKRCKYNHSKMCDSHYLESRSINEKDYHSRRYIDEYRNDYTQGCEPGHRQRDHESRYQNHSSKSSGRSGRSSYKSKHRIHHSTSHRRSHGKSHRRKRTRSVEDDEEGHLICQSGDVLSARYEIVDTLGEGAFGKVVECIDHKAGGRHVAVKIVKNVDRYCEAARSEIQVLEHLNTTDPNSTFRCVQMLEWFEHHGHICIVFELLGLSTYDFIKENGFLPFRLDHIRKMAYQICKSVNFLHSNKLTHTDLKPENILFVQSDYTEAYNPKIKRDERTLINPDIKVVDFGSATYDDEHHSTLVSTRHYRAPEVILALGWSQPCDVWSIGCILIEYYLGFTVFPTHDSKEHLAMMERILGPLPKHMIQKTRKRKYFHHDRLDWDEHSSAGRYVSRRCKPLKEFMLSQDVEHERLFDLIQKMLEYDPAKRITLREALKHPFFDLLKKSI

One may read the IC50 as the point on the concentration scale where inhibition reaches its midpoint. Consider `O=C(Nc1cncc(-c2cc(-c3cccnc3)cs2)c1)C1CCC1`, for which, in [1], the IC50 came to 219 nM. In addition, the inhibition at 0.25 µM in data set [2] worked out at 81%.

Take `CCN(C(=O)C1CC1)c1cncc(-c2cc(-c3cccnc3)cs2)c1`: the inhibition at 0.25 µM in [2] came to 14.6%.

Turning to `O=C(CN1CCCCC1)Nc1cncc(-c2cc(-c3cccnc3)cs2)c1`, the inhibition at 0.25 µM in [2] was 51.8%.

As to `O=C(Nc1cncc(-c2cccs2)c1)C1CC1`, in data set [2], the inhibition at 0.25 µM is 0%.

As a reminder, the half-life is the time needed for the level to fall by half in the phase considered. For `O=C(Nc1cncc(-c2cc(-c3cccnc3)cs2)c1)C1CC1`, the IC50 came out at 3.2 nM in [3]; 72.9 nM in data set [1]; 270 nM in data set [6]; 76.3 nM in [10]; 43 nM in [17]. In addition, the inhibition in data set [4] turned out to be 89%; in data set [5], 1%; in [7] it was 21%; in data set [8] it was 4%; in [11] it was 1%; in data set [12] it was 12.1%. Also, the inhibition in [13] is 8%; in [15], 2%; in data set [16] it was 51.3%; in data set [17], “Dose-dependent effect”. Besides, the inhibition at 1.25 µM in data set [9] is 72%. Also, in data set [14], the inhibition entry is “inactive”. Moreover, the viability at 72 h, 1 µM in [18] was determined as 99%. Besides, the viability at 72 h, 3 µM in data set [19] worked out at 102%. For the same molecule, the viability at 72 h, 10 µM in data set [20] was 98%. Further, in [21], the half-life at 0.3 µM was determined as 2.4 h. Besides, the inhibition at 0.25 µM in data set [2] was 40%.

With `CCCn1cc(-c2csc(-c3cncc(NC(=O)C4CC4)c3)c2)cn1`, the IC50 in [1] is 98.8 nM. Moreover, the inhibition at 0.25 µM in data set [2] turned out to be 65.7%.

On to `CCn1cc(-c2csc(-c3cncc(NC(=O)C4CC4)c3)c2)cn1`, for which, in [2], the inhibition at 0.25 µM is 57%.

On to `CC(=O)Nc1cncc(-c2cc(-c3cccnc3)cs2)c1`, for which the viability at 72 h, 1 µM in data set [18] came to 98%. Moreover, in data set [19], the viability at 72 h, 3 µM amounted to 95%. In addition, the viability at 72 h, 10 µM in [20] was 83%. Besides, in data set [2], the inhibition at 0.25 µM came to 40.3%.

On to `CS(=O)(=O)Nc1cncc(-c2cc(-c3cccnc3)cs2)c1`, for which the inhibition at 0.25 µM in data set [2] is 23.5%.

Regarding `O=C(CN1CCOCC1)Nc1cncc(-c2cc(-c3cccnc3)cs2)c1`, the inhibition at 0.25 µM in [2] was found to be 13.9%.

Regarding `CCC(=O)Nc1cncc(-c2cc(-c3cccnc3)cs2)c1`, the inhibition at 0.25 µM in data set [2] came to 49.3%.

For `CN(C(=O)C1CC1)c1cncc(-c2cc(-c3cccnc3)cs2)c1`, in data set [2], the inhibition at 0.25 µM worked out at 0.9%.

For the molecule `O=C(Nc1cncc(-c2cc(-c3cccnc3)cs2)c1)C1CCCCC1`, the inhibition at 0.25 µM in data set [2] is 51%.

For `CN[C@@H]1C[C@H]2O[C@@](C)([C@@H]1OC)n1c3ccccc3c3c4c(c5c6ccccc6n2c5c31)C(=O)NC4` [STAUROSPORINE], the viability at 72 h, 1 µM in data set [18] was 33%.

For the molecule `CC(C)n1cc(-c2csc(-c3cncc(NC(=O)C4CC4)c3)c2)cn1`, the inhibition at 0.25 µM in [2] was found to be 0.7%.

Regarding `Cn1cc(-c2csc(-c3cncc(NC(=O)C4CC4)c3)c2)cn1`, the IC50 in data set [1] came to 67.1 nM. In data set [2], the inhibition at 0.25 µM came to 78.6%.

Turning to `O=C(Nc1cncc(-c2cc(-c3cccnc3)cs2)c1)C1CCNC1` (stereo not given), the IC50 in [1] amounted to 132 nM. Further, in data set [2], the inhibition at 0.25 µM turned out to be 62.7%.

Turning to `CC(C)(C)OC(=O)N1CCC(C(=O)Nc2cncc(-c3cc(-c4cccnc4)cs3)c2)C1` (stereo not given), the inhibition at 0.25 µM in data set [2] was found to be 34.9%.

With `O=C(Nc1cncc(-c2cc(-c3cn[nH]c3)cs2)c1)C1CC1`, the IC50 in data set [1] came to 138 nM. The half-life at 0.3 µM in data set [21] worked out at 2.45 h. The inhibition at 0.25 µM in data set [2] was 58.1%.

For the molecule `O=C(Cc1nnn[nH]1)Nc1cncc(-c2cc(-c3cccnc3)cs2)c1`, the inhibition at 0.25 µM in [2] is 38.5%.
